Laboratory results as given in ChEMBL document CHEMBL5230178, “6-Bromoindirubin-3'-oxime derivatives are highly active colistin adjuvants against Klebsiella pneumoniae” (RSC Med Chem, 2023).
Calls of active or inactive are those of the source. No cut-off for these calls is given here.

How the values were obtained:
[1] = system: Klebsiella pneumoniae; assay: Potentiation of colistin-induced antibacterial activity against colistin resistant Klebsiella pneumoniae B9 assessed as colistin MIC at 5 uM incubated for 16 hrs by broth microdilution method; type: functional
Method in brief: (§1)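 Bacteria grown 6 h in CAMHB, diluted to 5×10^5 CFU/mL. Fixed adjuvant concentration added from DMSO stock; an undosed aliquot gives the colistin MIC alone. Colistin serially two-fold diluted in the compound-dosed suspension. MIC taken at 90% growth inhibition versus untreated wells. Fold change is colistin MIC alone over MIC with adjuvant. Duplicate, repeated at least twice.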

[2] = system: Klebsiella pneumoniae; assay: Antibacterial activity against Klebsiella pneumoniae B9 assessed as inhibition of bacterial growth incubated for 16 hrs by broth microdilution method; type: functional
Method in brief: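 Broth microdilution in CAMHB. Six-hour culture diluted to 5×10^5 CFU/mL, compound added from DMSO stock, two-fold serial dilution. MIC is the lowest concentration giving 90% growth inhibition versus untreated wells. Run in duplicate, repeated at least twice.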

[3] = system: Klebsiella pneumoniae; assay: Antibacterial activity against colistin resistant Klebsiella pneumoniae C3 assessed as inhibition of bacterial growth incubated for 16 hrs by broth microdilution method; type: functional, organism-based
Method in brief: (§2)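 Bacteria grown 6 h in cation-adjusted Mueller Hinton broth (CAMHB), subcultured to 5×10^5 CFU/mL. Compound added from DMSO stock and serially two-fold diluted in the culture. Incubated stationary at 37 °C for 16 h. MIC taken as the lowest concentration giving 90% growth inhibition versus untreated wells. Duplicate, repeated at least twice.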

[4] = system: Pseudomonas aeruginosa; assay: Antimicrobial activity against colistin resistant Pseudomonas aeruginosa TRPA 162 assessed as inhibition of microbial growth incubated for 16 hrs by broth microdilution method; type: functional, organism-based; method in brief: as §2
[5] = system: Klebsiella pneumoniae; assay: Antibacterial activity against colistin resistant Klebsiella pneumoniae F9 assessed as inhibition of bacterial growth incubated for 16 hrs by broth microdilution method; type: functional, organism-based; method in brief: as §2
[6] = system: Klebsiella pneumoniae; assay: Antibacterial activity against colistin resistant Klebsiella pneumoniae I2 assessed as inhibition of bacterial growth incubated for 16 hrs by broth microdilution method; type: functional, organism-based; method in brief: as §2
[7] = system: Escherichia coli; assay: Antimicrobial activity against colistin resistant Escherichia coli 25922 harbouring mcr-1 gene assessed as inhibition of microbial growth incubated for 16 hrs by broth microdilution method; type: functional, organism-based; method in brief: as §2
[8] = system: Acinetobacter baumannii; assay: Antimicrobial activity against colistin resistant Acinetobacter baumannii 3941 assessed as inhibition of microbial growth incubated for 16 hrs by broth microdilution method; type: functional, organism-based; method in brief: as §2
[9] = system: Klebsiella pneumoniae; assay: Antibacterial activity against colistin resistant Klebsiella pneumoniae F2210291 harbouring mcr-1 gene assessed as inhibition of bacterial growth incubated for 16 hrs by broth microdilution method; type: functional, organism-based; method in brief: as §2
[10] = system: Klebsiella pneumoniae; assay: Potentiation of colistin-induced antibacterial activity against colistin-resistant Klebsiella pneumoniae B9 assessed as fold change in colistin MIC at 5 uM incubated for 16 hrs by broth microdilution method; type: functional; method in brief: as §1
[11] = system: Klebsiella pneumoniae; assay: Potentiation of colistin-induced antibacterial activity against colistin resistant Klebsiella pneumoniae F2210291 harbouring mcr-1 gene assessed as colistin MIC at 5 uM incubated for 16 hrs by broth microdilution method; type: functional; method in brief: as §1
[12] = system: Klebsiella pneumoniae; assay: Potentiation of colistin-induced antibacterial activity against colistin resistant Klebsiella pneumoniae I2 assessed as colistin MIC at 5 uM incubated for 16 hrs by broth microdilution method; type: functional; method in brief: as §1
[13] = system: Klebsiella pneumoniae; assay: Potentiation of colistin-induced antibacterial activity against colistin-resistant Klebsiella pneumoniae B9 assessed as fold change in colistin MIC at 3 uM incubated for 16 hrs by broth microdilution method; type: functional; method in brief: as §1
[14] = system: Klebsiella pneumoniae; assay: Potentiation of colistin-induced antibacterial activity against colistin resistant Klebsiella pneumoniae C3 assessed as colistin MIC at 5 uM incubated for 16 hrs by broth microdilution method; type: functional; method in brief: as §1
[15] = system: Klebsiella pneumoniae; assay: Potentiation of colistin-induced antibacterial activity against colistin-resistant Klebsiella pneumoniae B9 assessed as colistin MIC at 3 uM incubated for 16 hrs by broth microdilution method; type: functional; method in brief: as §1
[16] = system: Klebsiella pneumoniae; assay: Potentiation of colistin-induced antibacterial activity against colistin-resistant Klebsiella pneumoniae B9 assessed as colistin MIC at 1 uM incubated for 16 hrs by broth microdilution method; type: functional; method in brief: as §1
[17] = system: Pseudomonas aeruginosa; assay: Potentiation of colistin-induced antimicrobial activity against colistin-resistant Pseudomonas aeruginosa TRPA 162 assessed as colistin MIC at 5 uM incubated for 16 hrs by broth microdilution method; type: functional; method in brief: as §1
[18] = system: Klebsiella pneumoniae; assay: Potentiation of colistin-induced antibacterial activity against colistin resistant Klebsiella pneumoniae F9 assessed as colistin MIC at 5 uM incubated for 16 hrs by broth microdilution method; type: functional; method in brief: as §1
[19] = system: Acinetobacter baumannii; assay: Potentiation of colistin-induced antimicrobial activity against colistin resistant Acinetobacter baumannii 3941 assessed as assessed as colistin MIC at 5 uM incubated for 16 hrs by broth microdilution method; type: functional; method in brief: as §1
[20] = system: Escherichia coli; assay: Potentiation of colistin-induced antimicrobial activity against colistin resistant Escherichia coli 25922 harbouring mcr-1 gene assessed as colistin MIC at 5 uM incubated for 16 hrs by broth microdilution method; type: functional; method in brief: as §1

| Molecule | MIC [1] [µg/mL] | MIC [2] | fold change (FC) [10] | further results |
| --- | --- | --- | --- | --- |
| Cc1ccc2c(c1)NC(=O)/C2=C1\Nc2ccccc2\C1=N/O | > 16 | > 200 µM |  |  |
| COLISTIN |  | 512 µg/mL |  | MIC [3]: 128 µg/mL; MIC [4]: 1020 µg/mL; MIC [5]: 256 µg/mL; MIC [6]: 512 µg/mL; MIC [7]: 16 µg/mL; MIC [8]: 1020 µg/mL; MIC [9]: 16 µg/mL |
| O=C1Nc2cc(Br)ccc2/C1=C1/Nc2c(cccc2-c2ccccc2)/C1=N\O | > 16 | > 200 µM |  |  |
| Cc1ccc2c(c1)C(=N\O)/C(=C1/C(=O)Nc3cc(Br)ccc31)N2 | > 16 |  |  |  |
| O=C1Nc2cc(Br)ccc2/C1=C1/Nc2c(Cl)cc(Cl)cc2/C1=N\O | > 16 | > 200 µM |  |  |
| O=C1Nc2c(Br)cccc2/C1=C1/Nc2ccccc2/C1=N\O | > 16 | > 200 µM |  |  |
| Cc1cccc2c1NC(=C1\C(=O)Nc3cc(Br)ccc31)/C2=N/O | 4 | > 200 µM | 128 |  |
| O=C1Nc2cc(Br)ccc2/C1=C1/Nc2cc(F)ccc2/C1=N\O | > 16 | > 200 µM |  |  |
| O=C1Nc2cc(Br)ccc2/C1=C1/Nc2ccccc2/C1=N\O [6BIO] | 1 | > 200 µM | 512 | MIC [11]: 2 µg/mL; MIC [12]: 8 µg/mL; fold change (FC) [13]: 16; Activity [4]: inactive; MIC [14]: 4 µg/mL; MIC [15]: 32 µg/mL; Activity [7]: inactive; MIC [16]: > 64 µg/mL; MIC [17]: > 16 µg/mL; MIC [18]: 4 µg/mL; MIC [19]: > 16 µg/mL; MIC [20]: 2 µg/mL; Activity [8]: inactive |
| O=C1Nc2cc(Br)ccc2/C1=C1/Nc2cc(Cl)c(Cl)cc2/C1=N\O | > 16 | > 200 µM |  |  |
| O=C1Nc2cc(Br)ccc2/C1=C1/Nc2cc(F)c(F)cc2/C1=N\O | 1 | > 200 µM | 512 | fold change (FC) [13]: 128; MIC [15]: 4 µg/mL; MIC [16]: > 64 µg/mL |
| O=C1Nc2cc(Br)ccc2/C1=C1/Nc2ccc(F)cc2/C1=N\O | 2 | > 200 µM | 256 | fold change (FC) [13]: 16; MIC [15]: 32 µg/mL; MIC [16]: > 64 µg/mL |
| O=C1Nc2cc(Cl)ccc2/C1=C1/Nc2ccccc2/C1=N\O | 4 | > 200 µM | 128 |  |
| O=C1Nc2cc(F)ccc2/C1=C1/Nc2ccccc2/C1=N\O | > 16 | > 200 µM |  |  |
| O=C1Nc2ccc(Cl)cc2/C1=C1/Nc2ccccc2/C1=N\O | > 16 | > 200 µM |  |  |
